Most compounds without a hit are left out; they make up all but 3.7% or so of the library.
UPR CHOP act: activators of apoptotic arm of unfolded protein response (CHOP); AID 449763; CHO-CHOP luciferase reporter, UPR activation, luminescence; percent of tunicamycin response over DMSO baseline; actives 0.34% (n = 330,000); activation, % at 10 µM;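 active means at 10 µM dose, activation of 40% or more, normalized to positive control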;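 further: 100% = tunicamycin at 10 µg/mL and 0% = DMSO alone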
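Dosing – one dose, 10 µM in 0.5% DMSO · System – CHO-CHOP cells, stable luciferase reporter of PERK-eIF2a-CHOP signalling · Input – 500 cells/well · Control set – tunicamycin 10 µg/mL final as positive, DMSO-only wells as negative · Timing – 6 h compound treatment, 37 °C · Measure – % activation vs tunicamycin · Technique – luminescence read with Steady-Glo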
Dynein transport: dynein cargo transport inhibition. 3617.4 mouse cells, GR-EGFP nuclear translocation imaging; test concentration mostly 20 µM; stimulated with dexamethasone, 1 µM; hits give low values. z-score, hits read low. actives 0.47% (n = 220,000);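 active means plate z-score of nuclear minus cytoplasmic receptor signal below a set negative limit, without overly bright fluorescence or cell loss, cut at about -3.5 in these data, passing the limit was not always enough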;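 further: z-score of nuclear minus cytoplasmic ring GR-EGFP intensity difference per well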
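medium = tetracycline-free induction medium containing charcoal-stripped FBS | probe or stimulus = dexamethasone, 1.0 µM final | timing = 48 h induction, then 1 h compound, then 30 min agonist, 37 °C | detection = automated 10x imaging of fixed Hoechst-stained cells | read-out basis = nuclear versus cytoplasmic GR-EGFP signal, averaged per well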
Mdm2 ligase inh: inhibitors of human Mdm2 E3 ubiquitin ligase. Q00987. cell-based MDM2 ubiquitination luciferase reporter, 2 h; 0 = plate control, 100 = twice control, blank-subtracted. signal enhancement, % at 5 µM. actives 0.11% (n = 210,000). AID 1230;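 active means signal enhancement of 30% or more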;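 further: luminescence tracks abundance of the self-degrading MDM2-luciferase fusion protein; higher signal means inhibition of MDM2 E3 ligase activity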
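test system = mammalian cells stably expressing self-ubiquitinating, self-degrading MDM2 E3–luciferase fusion | quantity = 2000 cells/well | incubation = cell settling 4 h, compound treatment 2 h, both 37 °C | signal = luminescence with SteadyLite reagent, 15 min at room temperature | evaluation = % enhancement relative to plate controls after blank subtraction | benchmarks = plate controls and plate blanks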
XBP1 UPR activ: adaptive UPR (XBP1) activation; CHO-XBP1 luciferase reporter, IRE1-XBP1 UPR activation, luminescence; percent of tunicamycin response, DMSO as zero; activation, % at 20 µM; actives 0.33% (n = 330,000); AID 463104;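 active means versus positive control, 20 µM dose yields 30% or more activation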;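 further: 100% = tunicamycin at 10 µg/mL and 0% = DMSO only wells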
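Assay system: IRE1-XBP1 luciferase reporter CHO line. Input: 1000 cells/well. Buffer or medium: F12 with 10% serum. Doses: 20 µM, 1% DMSO. Times: overnight seeding at 37 °C, 6 h compound treatment at 37 °C. Technique: Steady-Glo luciferase glow luminescence, 10 min after reagent addition.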
Mdm2 MdmX PPI: inhibitors of human Mdm2/MdmX interaction; O15151+Q00987; SaOS-2 split-luciferase Mdm2/MdmX complementation, luminescence; inhibition, % at 8 µM; actives 3% (n = 330,000); AID 485346;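 active means inhibition of at least 50% at 8 µM in the primary screen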
B2AR ag: activates human beta-2 adrenergic receptor causing internalization. P07550. Am2.2-beta2AR cells, FAP receptor internalization, flow cytometry. response, % (concentration not given with the values). actives 0.43% (n = 340,000). AID 504454;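 active means response above a set limit, near 3 SD of response in nonfluorescent compounds, cut at about 42% in these data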
Target sequence (P07550 whole entry, looked up): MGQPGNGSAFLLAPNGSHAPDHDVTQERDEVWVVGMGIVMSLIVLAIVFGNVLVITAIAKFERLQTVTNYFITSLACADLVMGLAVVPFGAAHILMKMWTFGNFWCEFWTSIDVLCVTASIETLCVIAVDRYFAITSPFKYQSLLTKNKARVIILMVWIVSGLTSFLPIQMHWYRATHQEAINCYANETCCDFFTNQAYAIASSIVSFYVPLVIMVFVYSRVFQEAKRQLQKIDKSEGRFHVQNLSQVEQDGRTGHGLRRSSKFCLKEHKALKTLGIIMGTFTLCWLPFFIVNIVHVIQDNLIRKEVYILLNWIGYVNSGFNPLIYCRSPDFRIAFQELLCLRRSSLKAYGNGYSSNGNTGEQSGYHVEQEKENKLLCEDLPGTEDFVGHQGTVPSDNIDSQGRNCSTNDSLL
Mdm2-MdmX conf: human Mdm2/MdmX binding inhibition, confirmed; shares compounds with Mdm2 MdmX PPI; luminescent assay; inhibition, % at 8 µM; actives 55% (n = 10,000); AID 489028; in the data active means inhibition above about 40%
FLuc counter: counter-screen for Mdm2/MdmX inhibitors: full-length luciferase; AID 504607; SaOS-2 full-length luciferase counterscreen, luminescence; inhibition, % at 8 µM; shares compounds with Mdm2 MdmX PPI; actives 77% (n = 6,200);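 active means mean inhibition at 8 µM reaching about 37%, which flags the compound as non-specific, limit read from the data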;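 further: p53-null SaOS-2 cells with luciferase driven by a doxycycline-inducible promoter; compound on cells about two nights before reading with doxycycline added after day one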
* hit, by the source's call; / = not tested or not shown.

SMILES	UPR CHOP act	Dynein transport	Mdm2 ligase inh	XBP1 UPR activ	Mdm2 MdmX PPI	B2AR ag	Mdm2-MdmX conf	FLuc counter
Cc1ccc(NC(=O)c2nc[nH]c2C(=O)NCCCCCNC(=O)OC(C)(C)C)cc1	3.9	/	/	-3.7	30.7	10.5	/	/
C[C@@H]1C=CC(=O)O[C@@H]1c1ccc(Cl)cc1	5.1	/	/	1.1	78.9*	/	61.0*	5.5
CCOc1ccc(OCCC(=O)N(CCC2=CCCCC2)c2c(N)n(Cc3ccccc3)c(=O)[nH]c2=O)cc1	3.6	/	/	1.2	21.1	1.2	/	/
O=c1cc(-c2ccccc2)[nH]n1-c1ccc([N+](=O)[O-])cc1	2.0	-0.0539	-10.5	-0.6	54.8*	20.9	5.7	/
O=C(CCC(=O)Nc1ccc(Br)cc1)N/N=C/c1ccccc1O	1.9	/	/	-1.0	67.3*	-4.8	67.5*	48.3*
O=C(Nc1ccc(F)cc1F)c1csc(-c2ccncc2)n1	1.1	2.24	-14.9	-1.8	2.6	-0.2	/	/
CCc1ccc(CN2CCCC(CCC(=O)N3CCN(c4ccccn4)CC3)C2)o1 (centres undefined)	-2.4	-1.05	-78.3	-0.6	15.1	-7.0	/	/
O=C(COC(=O)c1ccccc1Cc1ccccc1)NC1CCS(=O)(=O)C1 (centres undefined)	2.8	/	/	-2.4	-9.2	-7.4	/	/
Cc1ccc(C(=O)Cn2nnc3c(sc4nc5c(c(-c6ccccc6)c43)CCC5)c2=O)cc1	-1.7	-0.283	-17.9	2.6	-5.8	-2.3	/	/
CC(C)n1nc(C(=O)Nc2cccc(S(=O)(=O)N3CCCCC3)c2)c2ccccc2c1=O	-1.1	/	/	0.3	13.0	7.3	/	/
CCOC(=O)c1c(-c2ccc(OC)cc2)csc1NC(=O)COc1ccc2c(C)cc(=O)oc2c1	5.5	-0.278	-19.9	0.4	60.8*	6.0	13.7	/
Cc1nnsc1S(=O)c1ccc(Cl)c(Cl)c1 (centres undefined)	15.1	/	/	-8.2	30.4	-10.2	/	/
CN1CCN(C(c2ccc(F)cc2)c2ccc3cccnc3c2O)CC1 (centres undefined)	/	/	/	/	/	4.8	/	/
Clc1ccc(-n2ncc3c(N4CCCC4)ncnc32)cc1	-7.8	0.116	-67.8	-5.0	50.9*	-6.6	65.8*	168.3*
O=C(c1ccccc1)c1nc[nH]c1C(=O)Nc1ccccc1	-3.1	-0.859	-25.4	5.8	50.2*	-2.1	29.8	64.8*
COc1ccc(C(=O)NCCCn2nc(C)cc2C)cc1S(=O)(=O)N1CCOCC1	1.3	/	/	-0.9	-7.4	-3.4	/	/
CCOc1ccc(CCNC(=O)COC(=O)/C=C/c2ccco2)cc1OCC	2.4	/	/	-1.1	18.6	-1.1	/	/
O=C(O)c1ccc(NS(=O)(=O)c2cccc(C(=O)Nc3cccc(C(=O)O)c3)c2)cc1	-2.9	/	/	-1.5	13.0	1.9	/	/
Cc1cccc(CN2C(=O)/C(=C\c3ccc(C(=O)NCCN4CCOCC4)cc3)Sc3ccccc32)c1	7.6	/	/	1.3	80.5*	45.9*	61.1*	76.2*
Cc1ccc(S(=O)(=O)N2CCC(C(=O)NNC(=O)c3ccccc3O)CC2)cc1C	-0.8	/	/	-2.7	53.2*	0.6	49.9*	46.4*
Nc1ccn([C@@H]2O[C@H](CO)[C@@H](O)[C@H]2O)c(=O)n1	/	/	/	/	/	-5.5	/	/
CCOc1ccc2nc(N3CCCC(C(=O)NCCCN4CC(C)CC(C)C4)C3)sc2c1 (centres undefined)	1.4	/	/	1.7	53.4*	11.1	20.8	/
COc1ccc(-c2nnn(CC(=O)N(Cc3ccc(F)cc3)C(C(=O)NC3CCCC3)c3ccc(F)cc3)n2)cc1 (centres undefined)	6.5	-0.419	/	1.1	75.5*	8.6	18.6	/
O=C1/C(=N\S(=O)(=O)c2cccs2)C([n+]2ccc(CCCc3ccccc3)cc2)=C([O-])c2ccccc21	16.5	0.119	1.6	-8.2	82.9*	1.1	52.4*	41.3*
CCCN(CCC)CCNC(=O)C1CCN(S(=O)(=O)c2cccc3nsnc23)CC1	2.6	/	/	-6.8	7.2	2.8	/	/
SMILES	UPR CHOP act	Dynein transport	Mdm2 ligase inh	XBP1 UPR activ	Mdm2 MdmX PPI	B2AR ag	Mdm2-MdmX conf	FLuc counter
NC(=O)c1ncn([C@@H]2O[C@H](CNCc3cccc(OC4CCCC4)c3)[C@@H](O)[C@H]2O)n1	/	/	/	/	/	-5.3	/	/
COc1ccc(C(=O)Nc2nc(-c3ccccn3)cs2)cc1S(=O)(=O)N1CCOCC1	0.8	/	/	-0.3	49.1	13.9	/	/
CSc1nc(C2CC2)cc(-c2cccs2)c1C#N	-0.4	1.03	-3.6	6.7	87.6*	30.3	78.8*	79.3*
Cc1ccc(S(=O)(=O)N2CCOCC2)cc1C(=O)Nc1nc(-c2ccccn2)cs1	2.6	/	/	4.2	76.1*	4.7	65.2*	30.4
O=C(CCCCCCCC(=O)N1CCCC1)N1CCCC1	/	/	/	/	/	-9.3	/	/
O=C(Nc1oc2ccccc2c(=O)c1-c1ccc(Cl)cc1)c1ccco1	-1.6	/	/	-1.8	12.5	2.6	/	/
O=C(CCCN1C(=O)/C(=C/c2ccccc2)SC1=S)Nc1cccc(O)c1	-0.3	1.65	-10.5	-2.0	100.2*	9.7	93.0*	58.0*
O=C(C[C@@H]1C/C=C\C[C@@H](Cc2ccc(F)cc2)C(=O)OC[C@@H](Cc2ccccc2)NC1=O)N[C@H](CO)Cc1ccccc1	-0.1	/	/	0.4	80.1*	-4.4	66.5*	40.6*
COCCn1c(=N)c(C(=O)NCCc2ccccc2)cc2c(=O)n3cccc(C)c3nc21	-2.4	-0.213	/	-4.3	8.6	-9.7	/	/
CCOc1cc(C2C3=C(CC(C)(C)CC3=O)N(CCOC)C3=C2C(=O)CC(C)(C)C3)ccc1O	2.5	/	/	0.7	14.4	-7.0	/	/
COc1cc(C2C3=C(Nc4ncnn42)c2ccccc2CC3)cc(OC)c1OC (centres undefined)	0.0	-0.849	-21.3	20.3	65.9*	10.4	67.3*	130.6*
O=C(NC1CC1)C1CCN(S(=O)(=O)c2ccc(Cl)c([N+](=O)[O-])c2)CC1	-0.3	/	/	-0.2	96.9*	18.2	74.6*	58.4*
COCCN(C(=O)COC(=O)/C=C/c1ccc2ccccc2n1)c1c(N)n(Cc2ccccc2)c(=O)[nH]c1=O	2.9	/	/	-5.2	54.1*	1.9	39.2	/
COc1ccc(OC)c(C2CC(=O)Nc3cc(OC)c(OC)c(OC)c32)c1 (centres undefined)	-4.2	-0.343	-25.7	1.7	55.8*	-9.5	31.9	/
COc1ccccc1NS(=O)(=O)c1cccc(-n2c(O)c(C=Nc3ccccc3C(=O)O)c3ccccc3c2=O)c1	2.6	0.451	-8.7	0.2	53.8*	27.7	58.5*	70.3*
CCOC(=O)CN(C(=O)Cn1nnc(-c2ccc(OC)cc2)n1)C(C(=O)NC1CCCC1)c1ccc(F)cc1 (centres undefined)	2.4	0.423	-1.2	-2.0	6.0	-5.1	/	/
